Results on 19 compounds are retold here after PubChem BioAssay AID488948 (Broad Institute, 2010).

The nature of assay [1]: apoptosis induction, MEWO cells without priming – caspase-Glo luminescence, dry powder, counter-screen for Bcl2-A1 inhibitor project, dose response (AID 488948). To be noted: MEWO unprimed cells, caspase-3/7 Glo luminescence, 3 h, hits give high values. The essentials: (§1)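 Assay system: unprimed MEWO cells expressing A1, no BIM or tBID priming / Input: 2500 cells/well / Technique: CaspaseGlo luminescence after 1 h at room temperature / Dosing: compound added by pin transfer, day after plating / Incubation: 3 h compound at 37 °C, 1 h CaspaseGlo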

The subject of assay [2] is MEWO unprimed cells, caspase-3/7 Glo luminescence, 3 h. Described as above. The procedure, abridged:
as §1

SMILES strings stand for the structures. Records with an inconclusive call do not appear. Active and inactive are the calls of the source.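 How the source made its calls: active means compounds raising caspase signal whose fitted AC50 is at or under a set limit scaled from top dose; inconclusive means flat fit at middling activation, or poor curve fit; inactive means the rest.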

As to `C/C1=C/C(=O)O[C@@H]2C[C@@H](CC[C@H](C)/C=C\CC1)O[C@@](O)(C1CSC(=O)N1)C2` (some centres undefined), the max caspase activation in assay [1] (at 46 µM) is 1.79% (inactive).
As to `O=C(Oc1cccc(/C=N/Nc2nc(Nc3ccccc3)nc(N3CCOCC3)n2)c1)c1ccco1`, in assay [1] (at 68 µM), the max caspase activation is 2.05% (inactive).
The AC50 is the concentration at which the activity in the assay is half-maximal. With `Cc1cc(C(=O)CCl)c(C)n1CCc1ccc(Cl)cc1`, in assay [2], the AC50 is 18.4 µM.
As for `Cc1ccc(Sc2c([N+](=O)[O-])c(=O)n(C)c3ccccc23)cc1`, the max caspase activation in assay [1] (at 100 µM) is 3.9% (inactive).
Regarding `Cc1cccc(CS(=O)(=O)c2ncc(Cl)c(C(=O)Nc3nnc(C(C)C)s3)n2)c1`, the max caspase activation in assay [1] (at 150 µM) was -3.23% (inactive).
For the compound `Nc1nc(F)nc2c1ncn2[C@@H]1O[C@H](CO)[C@@H](O)[C@H]1O`, the max caspase activation in assay [1] (at 0.1 µM) was 2.46% (inactive).
Regarding `COc1cc(/C=C(/C#N)c2nc3ccccc3[nH]2)ccc1OCC(=O)Nc1ccccc1C(C)C`, the max caspase activation in assay [1] (at 9 µM) was 2.17% (inactive).
Take `CC(=O)N[C@H]1[C@H](O[C@H]2CC[C@@]3(C)C(CC[C@]4(C)C3CC=C3[C@@H]5CC(C)(C)CC[C@]5(C(=O)OC5OCC(O)C(O)C5O)C(O)C[C@]34C)C2(C)C)O[C@H](COC2OCC(O)C(OC3OCC(O)C(O)C3O)C2O)[C@@H](O[C@@H]2O[C@@H](C)[C@H](O)[C@@H](O)[C@H]2O[C@@H]2O[C@@H](C)[C@H](O)[C@@H](O)[C@H]2O)[C@@H]1O` (some centres undefined): in assay [1] (at 135 µM), the max caspase activation is -2.6% (inactive).
As for `COc1cccc(C(=O)C(C#N)=C(SC)SC)c1`, the max caspase activation in assay [1] (at 150 µM) was -3.79% (inactive).
For the compound `Cn1c(=NC(=O)CCl)sc2ccccc21`, the max caspase activation in assay [1] (at 0.068 µM) is -1.67% (inactive).
On to `Cc1ccc(CS(=O)(=O)c2ncc(Cl)c(C(=O)Nc3nnc(C(C)C)s3)n2)cc1`, for which, in assay [1] (at 100 µM), the max caspase activation was -3.83% (inactive).
`C=C1[C@@H](C)[C@H]2[C@H](Cc3ccccc3)NC(=O)[C@]23OC(=O)/C=C\[C@H](O)CCC[C@@H](C)C/C=C/[C@H]3[C@@H]1O`: the max caspase activation in assay [1] (at 2.6 µM) is 2.11% (inactive).
`Cc1c(CCOC(=O)c2ccc(N3CCOCC3)c([N+](=O)[O-])c2)sc[n+]1CC#N`: the AC50 in assay [2] was > 100 µM (inactive).
In the case of `CCOC(=O)CSC1=N/C(=C/c2ccc(-n3cncn3)cc2)C(=O)N1C(C)=O`, the AC50 in assay [2] was > 150 µM (inactive).
For `CCSc1nnc(NC(=O)c2nc(S(=O)(=O)Cc3ccc(F)cc3)ncc2Cl)s1`, the max caspase activation in assay [1] (at 150 µM) was -5.59% (inactive).
On the same count and under the same terms, the same measure for `CC(C)(C)n1nc(-c2ccc(Cl)cc2)c2c(N)ncnc21`: 4.52% (inactive).
For the compound `COc1ccc(N(C(=O)CCl)C(C(=O)NCCc2ccccc2)c2cccs2)cc1Cl` (centres undefined), in assay [2], the AC50 was 15.6 µM.
With `CCc1nnc(NC(=O)c2nc(S(=O)(=O)Cc3ccccc3)ncc2Cl)s1`, the max caspase activation in assay [1] (at 0.068 µM) is -1.73% (inactive).
As to `O=C(CCl)N=c1sccn1Cc1ccccc1Cl`, the AC50 in assay [2] is > 150 µM (inactive).
